Assay outcomes: PubChem, Sanford-Burnham Center for Chemical Genomics
Sampled rows, rich in hits. Any-hit rate of the full collection: about 1.5%.
CCR6 antag: CCR6 receptor antagonists, primary screen, cell-based, CHO-K1, luminescence, beta-arrestin, uHTS. C-C chemokine receptor type 6 (Homo sapiens), P51684. CHO-K1 CCR6 PathHunter beta-arrestin, CCL20-stimulated. inhibition, % at 20 µM. actives 0.49% (n = 340,000). AID 493098, 2011;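 active = compounds whose inhibition of the agonist-driven luminescence signal at 20 µM reaches about 50%, limit read from the data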;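 also: cells stimulated with CCL20 at 14 nM final; plate controls were DMSO with CCL20 for no effect and DMSO without agonist for full effect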
APJ antagonist: antagonists of human apelin receptor APJ, primary screen, CHO-K1 cells, beta-arrestin complementation, luminescence; inhibition, % at 20 µM; AID 2521, 2010; actives 0.32% (n = 330,000);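 active = inhibition above about 40% at 20 µM, limit read from the data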;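 also: cells challenged with 10 nM apelin-13 agonist together with compound; plate controls were apelin-13 plus DMSO wells for no effect and DMSO wells lacking apelin-13 for full effect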
Target sequence (P35414 whole entry, looked up): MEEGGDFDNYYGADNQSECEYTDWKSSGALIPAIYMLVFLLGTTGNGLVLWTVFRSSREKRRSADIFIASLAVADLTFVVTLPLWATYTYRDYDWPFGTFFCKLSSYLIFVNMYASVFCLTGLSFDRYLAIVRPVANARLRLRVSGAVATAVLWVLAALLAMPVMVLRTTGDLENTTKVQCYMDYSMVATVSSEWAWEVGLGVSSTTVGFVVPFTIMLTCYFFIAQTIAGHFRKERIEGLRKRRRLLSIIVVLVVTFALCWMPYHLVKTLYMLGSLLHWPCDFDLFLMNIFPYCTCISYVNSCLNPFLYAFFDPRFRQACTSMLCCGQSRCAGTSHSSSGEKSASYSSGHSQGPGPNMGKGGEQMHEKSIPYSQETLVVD
EBI2 antag: EBI2 receptor antagonists, beta-arrestin recruitment, primary screen, cell-based, luminescence, 7a,25-OHC stimulation, uHTS | G-protein coupled receptor 183 (Homo sapiens), P32249 | 7a,25-OHC stimulated | inhibition, % at 5 µM | actives 0.81% (n = 360,000); in the data active = inhibition above about 38%;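 also: enzyme fragment complementation signal reports receptor beta-arrestin coupling in cells; 0% = agonist plus DMSO wells and 100% = wells without agonist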
APJ agonist: agonists of human apelin receptor APJ, primary screen, CHO-K1 cells, PathHunter beta-arrestin, luminescence. P35414. actives 0.11% (n = 330,000). activation, % at 20 µM. 0% DMSO wells, 100% apelin;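 active = activation more than six SD over the plate average, tested at 20 µM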;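 also: 0% = DMSO alone and 100% = apelin-13 at 10 nM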
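Material: engineered CHO-K1 APJ arrestin reporter cells; amount: 1000 CHO-K1 reporter cells seeded per well; incubation: compound stimulation 90 min at 25 °C, detection 60 min; signal: luminescent beta-gal fragment complementation, chemiluminescent substrate; read-out basis: APJ agonist activity; controls: DMSO-only wells as negative, 10 nM Apelin-13 as positive control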
CXCR6 block: CXCR6 receptor inhibitors, primary screen, cell-based, beta-arrestin, luminescence, CHO-K1 PathHunter, 1536-well; C-X-C chemokine receptor type 6 (Homo sapiens), O00574; inhibition, % at 20 µM; actives 0.36% (n = 360,000); in the data active = inhibition above about 34%, passing the limit was not always enough;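 also: antagonist mode with CXCL16 agonist at 10 nM final; 0% = 10 nM CXCL16 with DMSO and 100% = unstimulated wells without agonist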
Target sequence (O00574 whole entry, looked up): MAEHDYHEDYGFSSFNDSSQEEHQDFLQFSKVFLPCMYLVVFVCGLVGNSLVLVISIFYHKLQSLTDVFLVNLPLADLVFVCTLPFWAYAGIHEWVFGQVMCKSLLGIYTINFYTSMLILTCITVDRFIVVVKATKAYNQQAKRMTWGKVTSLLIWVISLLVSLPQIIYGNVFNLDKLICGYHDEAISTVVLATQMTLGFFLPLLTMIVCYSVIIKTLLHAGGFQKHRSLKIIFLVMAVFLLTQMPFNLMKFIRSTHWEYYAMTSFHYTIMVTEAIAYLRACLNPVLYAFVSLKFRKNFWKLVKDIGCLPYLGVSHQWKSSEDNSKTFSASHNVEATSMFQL
EBI2 conf: EBI2 antagonist hit retest, beta-arrestin, confirmation, cell-based, single concentration, luminescence, 7a,25-OHC stimulation; shares compounds with EBI2 antag; 7a,25-OHC antagonism; inhibition, % at 5 µM; actives 29% (n = 2,400); AID 651997, 2013;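 active = inhibition of at least 50%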
EBI2 ag: EBI2 agonist activity of antagonist hits, confirmation, counter-screen for EBI2 antagonist project, cell-based, single concentration, agonist mode, luminescence; shares compounds with EBI2 antag; EBI2-expressing cells, 60 min; 0% vehicle, 100% 7α,25-dihydroxycholesterol control; activation, % at 5 µM; 2,400 tested, under 10 active; AID 652000, 2013;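 active = activation of at least 50%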
bGal cs: E. coli beta-galactosidase enzyme inhibition, confirmation, counter-screen for EBI2 antagonist project, biochemical, luminescence, single concentration. shares compounds with EBI2 antag. purified beta-galactosidase, luminescent Galacton Star, 15 min. inhibition, % at 5 µM. actives 1% (n = 2,400). AID 652176, 2013;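 active = replicate-average signal at least 3 plate SD below neutral wells, shown as high inhibition, flagging enzyme-inhibiting false positives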;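 also: 0% = DMSO wells with enzyme and 100% = wells lacking enzyme; higher means stronger loss of beta-gal luminescence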
Active calls of the source: *; . = no result given.

SMILES | CCR6 antag | APJ antagonist | EBI2 antag | APJ agonist | CXCR6 block | EBI2 conf | EBI2 ag | bGal cs
Cc1ccc2oc(=O)c3cnn(CC(=O)N4CCCCC4C)c3c2c1 (stereo not drawn) | 3 | 11 | 20 | -3 | -2 | . | . | .
COc1cc2oc(=O)cc(CN(Cc3ccccc3)Cc3ccccc3)c2cc1Cl | . | . | 45* | . | 12 | 38 | -1 | -2
CC(C)C[C@@H](CN1CCC[C@@H]1CN1C(=S)NC[C@@H]1Cc1ccccc1)N1C[C@H](Cc2ccc(O)cc2)N(CC2CCCCCC2)C1=S | . | . | 58* | . | -1 | 17 | -1 | -10
O=C(NC1CCCCC1)C1c2ccccc2OCC(=O)N1CCc1c[nH]c2ccccc12 (stereo not drawn) | . | . | -4 | . | -2 | . | . | .
CC1=C(C)CC(C(=O)NCCCN2CCCC2=O)C(C(=O)O)C1 (stereo not drawn) | 0 | -3 | 0 | 6 | 4 | . | . | .
COc1cccc(NC(=O)Nc2ccc3nc(C)c(C)nc3c2)c1 | 2 | 3 | 6 | 2 | 1 | . | . | .
COCCCNC(=O)c1ccc2c(=O)n(Cc3ccc(Cl)cc3)c(=S)[nH]c2c1 | 14 | 16 | 0 | -2 | 3 | . | . | .
Cc1ccc(C(=O)COC(=O)CN2C(=O)C3C4C=CC(C4)C3C2=O)cc1[N+](=O)[O-] (stereo not drawn) | 38 | 38 | 1 | -11 | 25 | . | . | .
C(=C\c1ccccc1)/CN1CCN(C(c2ccccc2)c2nnnn2Cc2ccccc2)CC1 (stereo not drawn) | . | . | 47* | . | 5 | 37 | -1 | -18
COc1ccc(N2CCN(C(=O)c3cc4cc(Cl)ccc4[nH]3)CC2)cc1 | -4 | -25 | 75* | 0 | -8 | 59* | 2 | 6
CN1CCC(N(C)S(=O)(=O)c2ccc(NC(=O)COc3ccc(Cl)cc3)cc2)CC1 | 25 | -1 | 54* | -1 | -2 | 29 | 1 | 6
COc1ccc(/C=C(\C#N)C(=O)Nc2cc(S(=O)(=O)N3CCOCC3)ccc2N2CCCC2)cc1 | -7 | 11 | 80* | -1 | -7 | 84* | -1 | -19
O=C(COC(=O)c1ccc(O)cc1O)NC1CC1 | 3 | 7 | -8 | 0 | 6 | . | . | .
Oc1ccc(O)c(C=NNC(=S)NC2CC3CC2C2C=CCC32)c1 (stereo not drawn) | . | . | 49* | . | -3 | 25 | -1 | -2
CCOC(=O)c1cc(-c2ccccc2)sc1N | 8 | 6 | 46* | -9 | 1 | 59* | 3 | -1
Cc1ccc2nc3n(c(=O)c2c1)-c1cc2ccccc2cc1C(=O)NC3Cc1ccccc1 (stereo not drawn) | . | . | 54* | . | 8 | 34 | 0 | -14
COc1ccc2cc(C(=O)/C=C/c3cc(OC)c(O)c(OC)c3)ccc2c1 | 29 | 1 | 30 | 0 | 16 | . | . | .
C=CCOC(=O)Nc1nc(CCNC(=O)OCc2ccccc2)c(C(=O)O)s1 | . | . | 2 | . | . | . | . | .
O=C(Nc1ccc2c(c1)OCO2)N1CCN(c2cccc(C(F)(F)F)c2)CC1 | 11 | -1 | -2 | -1 | -6 | . | . | .
CCN1CCN(C(=O)c2cc3c(s2)-c2c(C)cccc2OC3)CC1 | 8 | 12 | 91* | -3 | -1 | 78* | 1 | 7
O=C(Nc1ccc(Cl)cc1)N1CCN(c2ccc3nnc(-c4ccc(F)cc4)n3n2)CC1 | 2 | 9 | 48* | -3 | 5 | 49 | -2 | -8
Cc1ccc(NC(=O)C2=CCN(S(=O)(=O)c3ccc(F)cc3)CC2)cc1 | -6 | -10 | 47* | -2 | -4 | 37 | 0 | 0
Cc1[nH]n(C(N)=S)c(=O)c1N=Nc1cccc(C(F)(F)F)c1 | 21 | 18 | 9 | -7 | 10 | . | . | .
O=C(c1ccc(-c2ccccc2)cc1)c1ccc([N+](=O)[O-])cc1 | . | -30 | . | 1 | . | . | . | .
COc1ccc(OCC(O)COc2ccc(OC)cc2)cc1 | -8 | 5 | 72* | 2 | -13 | 60* | 1 | 8
SMILES | CCR6 antag | APJ antagonist | EBI2 antag | APJ agonist | CXCR6 block | EBI2 conf | EBI2 ag | bGal cs
CC(C)C[C@@H](CN1CCC[C@@H]1CN1C(=S)NC[C@@H]1Cc1ccc(O)cc1)N1C[C@H](Cc2ccccc2)N(CCc2ccccc2)C1=S | . | . | 47* | . | 0 | 6 | -1 | -7
COCCOC(=O)c1c(N)n(CCCN2CCOCC2)c2nc3ccccc3nc12 | 5 | -6 | -6 | -5 | 8 | . | . | .
O=C(COc1ccccc1)Nc1ccc(S(=O)(=O)N2CCCCCC2)cc1 | 14 | -6 | 29 | 1 | 3 | . | . | .
COc1cc2cc(C(c3nnnn3C3CCCCC3)N(C)C3CCCCC3)c(=O)[nH]c2cc1OC (stereo not drawn) | -16 | 8 | 36* | -1 | 17 | 46 | 1 | -1
Cc1ccc(C(C(=O)Nc2ccc3c(c2)OCO3)N(C)C(=O)Cc2c[nH]c3ccccc23)cc1 (stereo not drawn) | 7 | 13 | 6 | 1 | -1 | . | . | .
CCN(CC)CCSc1nnc2c3cc(C)ccc3n(Cc3ccccc3)c2n1 | 17 | 19 | 74* | -2 | 2 | 52* | 1 | -1
CC(C)C(NS(=O)(=O)c1ccccc1)C(=O)OCC(=O)NNC(=O)c1ccccc1 (stereo not drawn) | -2 | -40 | 53* | -8 | -9 | 42 | 0 | 2
COc1cc(-c2nc3ccc(C)cn3c2NCc2ccccc2)ccc1SC1CCCCC1 | 35 | -24 | 72* | 0 | 15 | 55* | 2 | -1
COc1cc(Cn2c3ccc(NC(=O)NCCc4ccccc4)cc3c(=O)n2C)ccc1F | . | . | 2 | . | -9 | . | . | .
CCOc1ccccc1N1CCN(C(=O)c2cc3cc(OC)ccc3[nH]2)CC1 | 3 | -5 | 52* | 2 | -2 | 30 | -1 | -14
O=C(c1cc2cc(F)ccc2[nH]1)N1CCN(c2cccc(Cl)c2)CC1 | 5 | 20 | 61* | -3 | -3 | 48 | -1 | 0
COc1ccc([C@H]2CC(=O)C=C(c3ccc(OC)nc3)C2)cc1 | 10 | 6 | 34 | -3 | -2 | . | . | .
COc1ccc(CNC(=O)C2(C)Cc3c(-c4ccc(N(C)C)cc4)ccnc3O2)cc1OC (stereo not drawn) | . | . | 10 | . | 8 | . | . | .
CC1=C(C(=O)OCc2ccccc2)C(c2ccccc2)NC(=O)N1 (stereo not drawn) | 10 | 9 | -5 | -1 | -4 | . | . | .
